Paper PMC12849484 (Microbial Cell Factories, 2025)

What was measured:
[1] = system: D-lactate-pyruvate pathway in Synechocystis sp. PCC 6803 cells; test: LC-MS quantification of intracellular pyruvate and surrounding metabolites; assay type: cell-based; settings: 10 µM, normalized to WT
In short: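 Cells were exposed to test conjugate at final 10 µM, with untreated wild-type and Δddh strain as comparators, and sampled at 24 and 48 h. For each sample, 8 mL culture was membrane-filtered (0.2 µm) and extracted; the aqueous phase was dried and analysed by LC-MS against 1–100 µg/mL standards. Values were normalized to untreated wild-type; ≥3 replicates; ANOVA.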

[2] = system: Synechocystis sp. PCC 6803; test: Growth curves; assay type: cell-based; settings: OD730 over 72 h, triplicates
In short: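 Synechocystis subcultures in BG11 (10 mL, starting OD730 0.2) were pre-incubated 23 h, then given test conjugate from a 1 mM water stock to final 2, 4, 6, 8 or 10 µM. Controls were untreated cells and 10 µM non-specific CPP-PNA. Hour 0 was 1 h after addition. OD730 was followed over time; triplicates, mean ± SD.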

Row | Sequence | D-lactate level at 24 h ([1]; 24 h, N = 3) | change in acetyl-CoA concentration ([1]; 24 h, N = 3) | change in malate concentration ([1]; 24 h, N = 3) | change in phosphoenolpyruvate (PEP) concentration ([1]; 24 h, N = 3) | increase in pyruvate compared to untreated wild-type ([1]; 24 h, N = 3) | increase in D-lactate accumulation compared to wild-type ([1]; 48 h post-treatment, at least three replicates) | growth inhibition at 10 µM [2]
1 | TTCATGACGA [CPP-Syn6803ddh] | consistently low | minimal or no changes | minimal or no changes | minimal or no changes | 2.5 fold | 3 fold | 
2 | CTCATAGATC [CPP-ncPNA] |  |  |  |  |  |  | no growth inhibition
